pIC50: −log10 of the molar value.
Key:
[1] = tested on: PC-3; assay: Growth inhibition of human PC3 cells after 48 hrs by MTT assay; assay type: functional, cell-based; details: PC-3, 48 h
In short: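 PC-3 human prostate cancer cells exposed to compounds, with viability read by MTT assay; taxol served as the positive control.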

[2] = tested on: MCF7; assay: Growth inhibition of human MCF7 cells after 48 hrs by MTT assay; assay type: functional, cell-based; details: MCF7, 48 h
[3] = tested on: MDA-MB-231; assay: Growth inhibition of human MDA-MB-231 cells after 48 hrs by MTT assay; assay type: functional, cell-based; details: MDA-MB-231, 48 h
[4] = tested on: A549; assay: Growth inhibition of human A549 cells after 48 hrs by MTT assay; assay type: functional, cell-based; details: A549, 48 h
[5] = tested on: Vero; assay: Cytotoxicity against African green monkey Vero cells at 100 uM after 48 hrs by MTT assay; assay type: cell-based; details: chlorocebus sabaeus

Row | Structure (SMILES) | pIC50 [1] | further results
1 | C=C1CC[C@@H]2[C@](C)(CO)[C@H](O)CC[C@@]2(C)[C@@H]1CC(Sc1ncccn1)C1=CCOC1=O (some centres undefined) | 5.15 | pIC50 [2]: 4.64; pIC50 [3]: 4.80; pIC50 [4]: 5.05; Activity [5]: Non-Toxic
2 | C=C1CC[C@@H]2[C@]3(C)COC(C)(C)O[C@@H]3CC[C@@]2(C)[C@@H]1CC(Sc1ccc(OC)cc1)C1=CCOC1=O (some centres undefined) | 4.77 | 
3 | C=C1CC[C@@H]2[C@](C)(CO)[C@H](O)CC[C@@]2(C)C1C/C=C1/C(=O)OC[C@H]1OC(=O)CCCSc1ccc(C)cc1 (single isomer, unassigned) | 4.80 | 
4 | C=C1CC[C@@H]2[C@]3(C)COC(C)(C)O[C@@H]3CC[C@@]2(C)[C@@H]1CC(Sc1ccc(C)cc1)C1=CCOC1=O (some centres undefined) | 4.64 | 
5 | C=C1CC[C@@H]2[C@](C)(CO)[C@H](O)CC[C@@]2(C)[C@@H]1CC(Sc1ccccn1)C1=CCOC1=O (some centres undefined) | 4.74 | 
6 | C=C1CC[C@@H]2[C@](C)(CO)[C@H](O)CC[C@@]2(C)[C@@H]1C/C=C1/C(=O)OCC1OC(=O)CSc1ccc(F)cc1 (some centres undefined) | 4.89 | 
7 | C=C1CC[C@@H]2[C@]3(C)COC(C)(C)O[C@@H]3CC[C@@]2(C)[C@@H]1C/C=C1/C(=O)OC[C@H]1OC(=O)CCCSc1ccccn1 | 5.05 | pIC50 [2]: 6.22; pIC50 [3]: 5.22; pIC50 [4]: 4.64; Activity [5]: Non-Toxic
8 | C=C1CC[C@@H]2[C@](C)(CO)[C@H](O)CC[C@@]2(C)[C@@H]1CC(Sc1ccc(C)cc1)C1=CCOC1=O (some centres undefined) | 4.54 | 
9 | C=C1CC[C@@H]2[C@]3(C)COC(C)(C)O[C@@H]3CC[C@@]2(C)[C@@H]1C/C=C1/C(=O)OC[C@H]1OC(=O)CSc1cccs1 | 4.82 | 
10 | C=C1CC[C@@H]2[C@]3(C)COC(C)(C)O[C@@H]3CC[C@@]2(C)[C@@H]1C[C@H](Sc1cccs1)C1=CCOC1=O | 5.05 | pIC50 [2]: 5.30; pIC50 [3]: 5.10; pIC50 [4]: 4.70; Activity [5]: Non-Toxic
11 | C=C1CC[C@@H]2[C@]3(C)COC(C)(C)O[C@@H]3CC[C@@]2(C)[C@@H]1C[C@@H](Sc1cccs1)C1=CCOC1=O | 4.70 | 
12 | C=C1CC[C@@H]2[C@](C)(CO)[C@H](O)CC[C@@]2(C)C1C/C=C1/C(=O)OC[C@H]1OC(=O)CCCSc1ccccn1 (single isomer, unassigned) | 4.85 | 
13 | C=C1CC[C@@H]2[C@](C)(CO)[C@H](O)CC[C@@]2(C)C1C/C=C1/C(=O)OC[C@H]1OC(=O)CCCSc1ccc(F)cc1 (single isomer, unassigned) | 4.92 | 
14 | C=C1CC[C@@H]2[C@](C)(CO)[C@H](O)CC[C@@]2(C)[C@@H]1CC(Sc1ccc(F)cc1)C1=CCOC1=O (some centres undefined) | 4.80 | 
15 | C=C1CC[C@@H]2[C@](C)(CO)[C@H](O)CC[C@@]2(C)[C@@H]1C/C=C1/C(=O)OC[C@H]1OC(=O)CSc1ccc(C)cc1 | 4.57 | 
16 | C=C1CC[C@@H]2[C@]3(C)COC(C)(C)O[C@@H]3CC[C@@]2(C)[C@@H]1CC(Sc1ccc(F)cc1)C1=CCOC1=O (some centres undefined) | 4.89 | 
17 | C=C1CC[C@@H]2[C@]3(C)COC(C)(C)O[C@@H]3CC[C@@]2(C)[C@@H]1CC(Sc1ncccn1)C1=CCOC1=O (some centres undefined) | 5.15 | pIC50 [2]: 5.15; pIC50 [3]: 5.05; pIC50 [4]: 4.70; Activity [5]: Non-Toxic
18 | C=C1CC[C@@H]2[C@]3(C)COC(C)(C)O[C@@H]3CC[C@@]2(C)[C@@H]1C/C=C1/C(=O)OC[C@H]1OC(=O)CCCSc1ccc(F)cc1 | 4.89 | 
19 | CC(=O)O[C@H]1C(=O)[C@@]2(C)[C@H]([C@H](OC(=O)c3ccccc3)[C@]3(O)C[C@H](OC(=O)[C@H](O)[C@@H](NC(=O)c4ccccc4)c4ccccc4)C(C)=C1C3(C)C)[C@]1(OC(C)=O)CO[C@@H]1C[C@@H]2O [PACLITAXEL] | 5.15 | 
20 | C=C1CC[C@@H]2[C@]3(C)COC(C)(C)O[C@@H]3CC[C@@]2(C)[C@@H]1C/C=C1/C(=O)OC[C@H]1OC(=O)CCCSc1ccc([N+](=O)[O-])cc1 | 4.77 | 
21 | C=C1CC[C@@H]2[C@]3(C)COC(C)(C)O[C@@H]3CC[C@@]2(C)[C@@H]1C/C=C1/C(=O)OC[C@H]1OC(=O)CSc1ccc(C)cc1 | 4.96 | 

Row | Structure (SMILES) | pIC50 [1] | further results
22 | C=C1CC[C@@H]2[C@](C)(CO)[C@H](O)CC[C@@]2(C)C1C/C=C1/C(=O)OC[C@H]1OC(=O)CCCSc1cccs1 (single isomer, unassigned) | 4.80 | 
23 | C=C1CC[C@@H]2[C@](C)(CO)[C@H](O)CC[C@@]2(C)[C@@H]1C/C=C1/C(=O)OC[C@H]1OC(=O)CSc1ccc(F)cc1 | 4.85 | 
24 | C=C1CC[C@@H]2[C@](C)(CO)[C@H](O)CC[C@@]2(C)[C@@H]1CC(Sc1ccc(OC)cc1)C1=CCOC1=O (some centres undefined) | 4.82 | 
25 | C=C1CC[C@@H]2[C@](C)(CO)[C@H](O)CC[C@@]2(C)C1C/C=C1/C(=O)OC[C@H]1OC(=O)CCCSc1ccc([N+](=O)[O-])cc1 (single isomer, unassigned) | 4.77 | 
26 | C=C1CC[C@@H]2[C@]3(C)COC(C)(C)O[C@@H]3CC[C@@]2(C)[C@@H]1C/C=C1/C(=O)OC[C@H]1OC(=O)CCCSc1cccs1 | 5.05 | pIC50 [2]: 6.15; pIC50 [3]: 5.00; pIC50 [4]: 4.60; Activity [5]: Non-Toxic
27 | C=C1CC[C@@H]2[C@]3(C)COC(C)(C)O[C@@H]3CC[C@@]2(C)[C@@H]1C/C=C1/C(=O)OC[C@H]1OC(=O)CSc1ccc([N+](=O)[O-])cc1 | 5.05 | pIC50 [2]: 5.00; pIC50 [3]: 4.72; pIC50 [4]: 4.96; Activity [5]: Non-Toxic
28 | C=C1CC[C@@H]2[C@]3(C)COC(C)(C)O[C@@H]3CC[C@@]2(C)[C@@H]1CC(Sc1nccs1)C1=CCOC1=O (some centres undefined) | 5.00 | pIC50 [2]: 5.52; pIC50 [3]: 4.92; pIC50 [4]: 4.51; Activity [5]: Non-Toxic
29 | C=C1CC[C@@H]2[C@](C)(CO)[C@H](O)CC[C@@]2(C)[C@@H]1CC(Sc1ccccc1)C1=CCOC1=O (some centres undefined) | 4.85 | 
30 | C=C1CC[C@@H]2[C@]3(C)COC(C)(C)O[C@@H]3CC[C@@]2(C)[C@@H]1CC(Sc1ccccc1)C1=CCOC1=O (some centres undefined) | 4.92 | 
31 | C=C1CC[C@@H]2[C@](C)(CO)[C@H](O)CC[C@@]2(C)[C@@H]1CC(Sc1ccc([N+](=O)[O-])cc1)C1=CCOC1=O (some centres undefined) | 4.77 | 
32 | C=C1CC[C@@H]2[C@](C)(CO)[C@H](O)CC[C@@]2(C)[C@@H]1CC(Sc1nccs1)C1=CCOC1=O (some centres undefined) | 4.85 | 
33 | C=C1CC[C@@H]2[C@](C)(CO)[C@H](O)CC[C@@]2(C)[C@@H]1C/C=C1/C(=O)OC[C@H]1O [ANDROGRAPHOLIDE] | 4.52 | 
34 | C=C1CC[C@@H]2[C@]3(C)COC(C)(C)O[C@@H]3CC[C@@]2(C)[C@@H]1C/C=C1/C(=O)OC[C@H]1OC(=O)CCCSc1ccc(C)cc1 | 4.85 | 
35 | C=C1CC[C@@H]2[C@]3(C)COC(C)(C)O[C@@H]3CC[C@@]2(C)[C@@H]1CC(Sc1ccc([N+](=O)[O-])cc1)C1=CCOC1=O (some centres undefined) | 4.92 | 
36 | C=C1CC[C@@H]2[C@]3(C)COC(C)(C)O[C@@H]3CC[C@@]2(C)[C@@H]1C/C=C1/C(=O)OC[C@H]1OC(=O)CCCSc1ccc(OC)cc1 | 4.74 | 
37 | C=C1CC[C@@H]2[C@](C)(CO)[C@H](O)CC[C@@]2(C)[C@@H]1CC(Sc1cccs1)C1=CCOC1=O (some centres undefined) | 4.82 | 
38 | C=C1CC[C@@H]2[C@](C)(CO)[C@H](O)CC[C@@]2(C)[C@@H]1C/C=C1/C(=O)OC[C@H]1OC(=O)CSc1ccc([N+](=O)[O-])cc1 | 4.77 | 
39 | C=C1CC[C@@H]2[C@](C)(CO)[C@H](O)CC[C@@]2(C)[C@@H]1C/C=C1/C(=O)OC[C@H]1OC(=O)CSc1cccs1 | 4.74 | 
40 | C=C1CC[C@@H]2[C@](C)(CO)[C@H](O)CC[C@@]2(C)C1C/C=C1/C(=O)OC[C@H]1OC(=O)CCCSc1ccc(OC)cc1 (single isomer, unassigned) | 4.72 | 
41 | C=C1CC[C@@H]2[C@]3(C)COC(C)(C)O[C@@H]3CC[C@@]2(C)[C@@H]1CC(Sc1ccccn1)C1=CCOC1=O (some centres undefined) | 4.85 | 

Reference: ChEMBL document CHEMBL4261531, “Synthesis of thioether andrographolide derivatives and their inhibitory effect against cancer cells” (Medchemcomm, 2017)
